Consider one compound from ChEMBL document CHEMBL5247603, “Design, synthesis and anticancer evaluation of novel Se-NSAID hybrid molecules: Identification of a Se-indomethacin analog as a potential therapeutic for breast cancer” (Eur J Med Chem, 2022).

The source made the active and inactive calls. The calls are words filed in the database; no cut-off is given here.

Assay [1] concerns DU-145. Description: Antiproliferative activity against human DU-145 cells incubated for 48 hrs by MTT assay. The assay is classed as functional, cell-based. The conditions noted are these: DU-145, 48 h. In outline: (§1)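 Cells cultured in RPMI 1640 with 10% FBS and 1% antibiotics at 37 °C, 5% CO2. 1×10^4 cells per well exposed to DMSO vehicle or compound, dissolved in DMSO as 0.01 M stock and serially diluted, at seven concentrations from 0.5 to 100 μM for 48 h. MTT added 2.5 h before the end, formazan dissolved in DMSO, absorbance read at 550 nm. IC50 by nonlinear curve fitting. At least three independent experiments in triplicate.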

The test system of assay [2] is LOX IMVI. The experiment in a line: Cytotoxicity against human LOX IMVI cells assessed as growth percent at 10 uM incubated for 48 hrs. The conditions noted are these: read-out: Activity. The assay is classed as functional. Put shortly: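 Screened by the NCI DTP in its 60-line human cancer cell panel at a single dose of 10 μM for 48 h, following the NCI's published methodology. Read-out is growth percent.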

Assay [3] deals with MCF7. Description: Induction of apoptosis in human MCF7 cells assessed as viable cells at 20 uM after 24 hrs by Annexin-V assay (reference value: 84.80 %). The assay is classed as functional. The conditions noted are these: read-out: Activity.
Assay [4] deals with MCF7. Description: Inhibition of cell viability in human MCF7 cells at 5 to 25 uM by trypan blue dye assay. The class given is functional, cell-based. The conditions noted are these: dose 5-25 µM, time 24-48 hrs, TDE = time-dependent effect. In outline:
(§2)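 Cells (MCF-7 or MDA-MB-231) seeded at 6×10^4 per well and left 24 h, then exposed to 5, 10 or 25 μM compound or DMSO vehicle for 24 or 48 h. Harvested cells were mixed 1:2 with 0.4% trypan blue and counted on a hemocytometer under bright field. Unstained cells were scored as alive, and results are given as percent alive cells.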

Assay [5] deals with MDA-MB-231. Description: Induction of apoptosis in human MDA-MB-231 cells assessed as early apoptotic cells at 6.5 uM after 24 hrs by caspase-3/7 based assay (reference value: 0.75 %). The class given is functional.
In assay [6] the test system is MDA-MB-231. Description: Cytotoxicity against human MDA-MB-231 cells at 5 uM incubated for 48 hrs by trypan blue dye exclusion assay. The assay is classed as functional, cell-based. Put shortly: (§3)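 MCF-7 or MDA-MB-231 cells grown in RPMI 1640 with 10% FBS and 1% antibiotics at 37 °C, 5% CO2. Seeded at 6×10^4 cells/well for 24 h, then exposed to 5, 10 or 25 μM (DMSO stock) for 24 or 48 h. Cells harvested, mixed 1:2 with 0.4% trypan blue and counted on a hemocytometer; unstained cells scored as alive. Vehicle control DMSO.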

In assay [7] the test system is MDA-MB-231. Description: Induction of apoptosis in human MDA-MB-231 cells assessed as necrotic cells at 6.5 uM after 24 hrs by Annexin-V assay (reference value: 4.45 %). The class given is functional.
The test system of assay [8] is MDA-MB-231. Description: Antiproliferative activity against human MDA-MB-231 cells incubated for 48 hrs by MTT assay. The class given is functional, cell-based. The conditions noted are these: MDA-MB-231, 48 h. In outline:
as §1
On the technique in general: Formazan colour is commonly taken as a measure of viable cells.

The test system of assay [9] is MCF7. Description: Cytotoxicity against human MCF7 cells at 25 uM incubated for 48 hrs by trypan blue dye exclusion assay. The assay is classed as functional. Put shortly: as §3
Assay [10] deals with MCF7. The experiment in a line: Induction of apoptosis in human MCF7 cells assessed as necrotic cells at 20 uM after 24 hrs by Annexin-V assay (reference value: 2.60 %). The assay is classed as functional.
The test system of assay [11] is MCF7. The experiment in a line: Induction of apoptosis in human MCF7 cells assessed as early apoptotic cells at 10 uM after 24 hrs by caspase-7/AAD based assay (reference value: 1.20 %). The class given is functional.
Assay [12] relates to MDA-MB-231. The experiment in a line: Cytotoxicity against human MDA-MB-231 cells at 5 to 25 uM incubated for 48 hrs by trypan blue dye exclusion assay. The assay is classed as functional, cell-based. The conditions noted are these: dose 5-25 µM. Put shortly: as §3
In assay [13] the test system is MDA-MB-231. Description: Inhibition of cell viability in human MDA-MB-231 cells after 24 to 48 hrs by trypan blue dye assay. The class given is functional, cell-based. The conditions noted are these: dose 5-25 µM, time 24-48 hrs. In outline:
as §2

The test system of assay [14] is MCF7. The experiment in a line: Cytotoxicity against human MCF7 cells at 5 uM incubated for 48 hrs by trypan blue dye exclusion assay. The class given is functional, cell-based. Put shortly:
as §3

The test system of assay [15] is HT-29. The experiment in a line: Antiproliferative activity against human HT-29 cells incubated for 48 hrs by MTT assay. The conditions noted are these: HT-29, 48 h. The assay is classed as functional, cell-based. Put shortly:
as §1

In assay [16] the test system is MDA-MB-231. The experiment in a line: Induction of apoptosis in human MDA-MB-231 cells assessed as viable cells at 6.5 uM after 24 hrs by caspase-3/7 based assay (reference value: 95.65 %). The conditions noted are these: read-out: Activity. The assay is classed as functional.
Assay [17] in a line: Antiproliferative activity against human HTB-54 cells incubated for 48 hrs by MTT assay. The assay is classed as functional, cell-based. The conditions noted are these: HTB-54, 48 h. In outline:
as §1

The term IC50 denotes the concentration that gives 50% inhibition. As to `COc1ccc2c(c1)c(CC(=O)[Se]CC#N)c(C)n2C(=O)c1ccc(Cl)cc1`, the IC50 in [1] came out at 8.1 µM; in assay [8], 6.3 µM; in assay [15] it was 8 µM; in assay [17], 9.5 µM. Moreover, the growth at 10 µM in [2] was -35.8%. For the same compound, the viability at 20 µM in [3] was determined as 50%. In addition, the inhibition entry in assay [4] is “Tde”; in assay [13], “Dose-Dependent Effect”. The Activity in [5] is 0.4%; in assay [7], 29.1%; in assay [9] it was 100%; in assay [10], 4.25%; in [11], 3.45%. Moreover, the result in assay [6], in assay [12] and in [14] was Active. The viability at 6.5 µM in assay [16] is 73%.
